This passage reports Activity, IC50 and inhibition results from ChEMBL document CHEMBL1799919, “Design, synthesis, biological evaluation, and structure-activity relationships of substituted phenyl 4-(2-oxoimidazolidin-1-yl)benzenesulfonates as new tubulin inhibitors mimicking combretastatin A-4” (J Med Chem, 2011).

Assay [1] has as its system M21. As to the kind of experiment: Cell cycle arrest in human M21 cells assessed as accumulation at G0/G1 phase at 5 times IC50 after 24 hrs using propidium iodide staining by flow cytometric analysis (reference value: 61%). In kind it is functional. (Flow cytometry measures light scatter and fluorescence of single cells or particles in a stream.)
In a further assay the test system is MCF7. As to the kind of experiment: Antiproliferative activity against human MCF7 cells after 48 hrs by sulforhodamine B assay. In kind it is functional, cell-based. The following applies: MCF7, 48 h. Background: In SRB staining, fixed cells bind dye roughly in proportion to their protein.
Assay [2] relates to M21. As to the kind of experiment: Cell cycle arrest in human M21 cells assessed as accumulation at G2/M phase at 5 times IC50 after 24 hrs using propidium iodide staining by flow cytometric analysis (reference value: 9%). Format: functional.
The next assay concerns HT-29. As to the kind of experiment: Antiproliferative activity against human HT-29 cells after 48 hrs by sulforhodamine B assay. The following applies: HT-29, 48 h. Format: functional, cell-based.
In assay [3] the test system is M21. Description: Cell cycle arrest in human M21 cells assessed as accumulation at S phase at 5 times IC50 after 24 hrs using propidium iodide staining by flow cytometric analysis (reference value: 30%). Format: functional.
The test system of assay [4] is M21. As to the kind of experiment: Antiproliferative activity against human M21 cells after 48 hrs by sulforhodamine B assay. The settings on record: M21, 48 h. In kind it is functional, cell-based.
A further assay relates to MDA-MB-231. Description: Displacement of N,N'-ethylenebis(iodoacetamide) from colchicine-binding site of beta-tubulin in human MDA-MB-231 cells at 1000 times IC50 preincubated for after 2 hrs before N,N'-ethylenebis(iodoacetamide) addition measured after 1.5 hrs by chemiluminescence assay. In kind it is cell-based. The procedure, abridged:
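EBI (100 μM final) added for 1.5 h at 37 °C; controls received 0.5% DMSO. Lysates (20 μg protein) run on 10% SDS-PAGE and blotted with anti-β-tubulin (TUB 2.1). β-tubulin–EBI adduct band detected by ECL.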

In assay [5] the test system is M21. Description: Disruption of cytoskeleton microtubule structure of human M21 cells at 5 times IC50 after 16 hrs by indirect immunofluorescence assay. In kind it is functional, cell-based. The procedure, abridged: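 Fixed in 3.7% formaldehyde, permeabilized with saponin, and stained with anti-β-tubulin (TUB 2.1), Alexa-488 secondary and DAPI. Microtubule structure scored by fluorescence microscopy.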

In general, IC50 refers to the concentration that gives 50% inhibition. Lower therefore signals greater potency.

The source made the active and inactive calls. The calls are words filed in the database; no cut-off is given here.

Regarding `CCCc1ccc(OS(=O)(=O)c2ccc(N3CCNC3=O)cc2)cc1`, the Activity in the assay with M21 [1] is reported as 1%; with M21 [2] it was 81%; in the assay on M21 [3], 18%. Also, the IC50 in the assay on MCF7 came out at 110 nM; in the assay with HT-29, 77 nM; in the assay on M21 [4], 59 nM. Also, in the assay on MDA-MB-231, the inhibition entry was “Active”. The result in the assay on M21 [5] was Active.
`Cc1cccc(OS(=O)(=O)c2ccc(N3CCNC3=O)cc2)c1C`: the values for the Activity in the assay on M21 [1], in the assay with M21 [2] and with M21 [3] were 5%, 63% and 32%, respectively. In addition, the IC50 in the assay with MCF7 stood at 50 nM; with HT-29, 31 nM; in the assay with M21 [4], 17 nM. The inhibition entry in the assay with MDA-MB-231 is “Active”. Further, the outcome in the assay on M21 [5] was Active.
Regarding `Cc1cccc(OS(=O)(=O)c2ccc(N3CCNC3=O)cc2)c1`, the results for the Activity with M21 [1], in the assay on M21 [2] and in the assay on M21 [3] were 1%, 99% and 0%, respectively. Besides, the results for the IC50 in the assay with MCF7, in the assay with HT-29 and with M21 [4] were 57 nM, 76 nM and 54 nM, respectively. For the same compound, the inhibition result in the assay with MDA-MB-231 was “Active”. Also, the outcome in the assay on M21 [5] was Active.
On to `Cc1ccccc1OS(=O)(=O)c1ccc(N2CCNC2=O)cc1`, for which the Activity in the assay on M21 [1] is 11%; in the assay on M21 [2], 74%; with M21 [3] it was 15%. The IC50 in the assay on MCF7 is 30 nM; in the assay with HT-29, 33 nM; in the assay on M21 [4], 26 nM. Besides, the inhibition result in the assay with MDA-MB-231 was “Active”. Moreover, in the assay on M21 [5], the outcome was Active.
Regarding `O=C1NCCN1c1ccc(S(=O)(=O)Oc2ccccc2F)cc1`, the figures for the Activity in the assay with M21 [1], in the assay with M21 [2] and in the assay with M21 [3] were 18%, 48% and 34%, respectively. The IC50 in the assay with MCF7 was 61 nM; in the assay with HT-29 it was 51 nM; with M21 [4], 34 nM. Further, the inhibition result with MDA-MB-231 was “Active”. The outcome in the assay on M21 [5] was Active.
Consider `Cc1cc(C)c(OS(=O)(=O)c2ccc(N3CCNC3=O)cc2)cc1C`, for which the Activity with M21 [1] was 1%; in the assay with M21 [2], 79%; in the assay with M21 [3], 20%. Moreover, the results for the IC50 with MCF7, with HT-29 and in the assay on M21 [4] were 66 nM, 42 nM and 41 nM, respectively. Further, the inhibition result with MDA-MB-231 was “Active”. Besides, the result with M21 [5] was Active.
Turning to `Cc1ccc(OS(=O)(=O)c2ccc(N3CCNC3=O)cc2)c(C)c1`, the Activity is reported as 0% in the assay with M21 [1], 100% in the assay with M21 [2] and 0% in the assay with M21 [3]. Besides, the results for the IC50 in the assay with MCF7, in the assay on HT-29 and with M21 [4] were 50 nM, 51 nM and 39 nM, respectively. Besides, the inhibition entry in the assay on MDA-MB-231 was “Active”. Further, the result with M21 [5] was Active.
As to `CCc1ccccc1OS(=O)(=O)c1ccc(N2CCNC2=O)cc1`, the Activity with M21 [1] is recorded as 0%; with M21 [2], 100%; in the assay on M21 [3], 0%. Further, the IC50 in the assay on MCF7 came out at 87 nM; with HT-29, 61 nM; in the assay on M21 [4], 52 nM. The inhibition result in the assay on MDA-MB-231 is “Active”. The outcome in the assay on M21 [5] was Active.
Regarding `Cc1cc(OS(=O)(=O)c2ccc(N3CCNC3=O)cc2)cc(C)c1C`, the figures for the Activity in the assay on M21 [1], in the assay on M21 [2] and in the assay on M21 [3] were 0%, 99% and 0%, respectively. For the same compound, the figures for the IC50 with MCF7, in the assay on HT-29 and with M21 [4] were 49 nM, 34 nM and 15 nM, respectively. Moreover, in the assay with MDA-MB-231, the inhibition result was “Active”. Moreover, the result in the assay with M21 [5] was Active.
Regarding `COc1ccc(OS(=O)(=O)c2ccc(N3CCNC3=O)cc2)cc1OC`, the Activity in the assay on M21 [1] is given as 1%; with M21 [2] it was 80%; with M21 [3], 19%. The IC50 in the assay on MCF7 worked out at 88 nM; in the assay on HT-29 it was 67 nM; in the assay on M21 [4] it was 45 nM. Further, the inhibition result in the assay with MDA-MB-231 was “Active”. For the same compound, in the assay with M21 [5], the outcome was Active.
For `O=C1NCCN1c1ccc(S(=O)(=O)Oc2cc(F)c(F)c(F)c2)cc1`, the Activity is 4% in the assay on M21 [1], 65% in the assay on M21 [2] and 31% in the assay on M21 [3]. In addition, the IC50 with MCF7 was determined as 91 nM; in the assay with HT-29, 73 nM; in the assay on M21 [4], 43 nM. For the same compound, in the assay on MDA-MB-231, the inhibition result is “Active”. For the same compound, the outcome in the assay on M21 [5] was Active.
`O=C1NCCN1c1ccc(S(=O)(=O)Oc2ccccc2I)cc1`: the Activity in the assay on M21 [1] turned out to be 4%; in the assay on M21 [2] it was 71%; in the assay with M21 [3], 25%. Besides, the half-inhibitory concentration (IC50) in the assay on MCF7 amounted to 71 nM; in the assay on HT-29, 55 nM; in the assay with M21 [4], 40 nM. Also, the inhibition result with MDA-MB-231 is “Active”. Moreover, the outcome with M21 [5] was Active.
`COc1cccc(OS(=O)(=O)c2ccc(N3CCNC3=O)cc2)c1`: the Activity with M21 [1] came out at 1%; in the assay with M21 [2], 98%; in the assay with M21 [3] it was 1%. The IC50 was found to be 34 nM in the assay with MCF7, 29 nM with HT-29 and 24 nM in the assay on M21 [4]. Further, in the assay on MDA-MB-231, the inhibition entry is “Active”. The result with M21 [5] was Active.
As for `O=C1NCCN1c1ccc(S(=O)(=O)Oc2ccc(F)c(F)c2)cc1`, the results for the Activity in the assay with M21 [1], in the assay with M21 [2] and in the assay with M21 [3] were 2%, 72% and 26%, respectively. Also, the IC50 with MCF7 was 100 nM; in the assay with HT-29 it was 75 nM; in the assay with M21 [4], 47 nM. The inhibition result with MDA-MB-231 is “Active”. Besides, the result with M21 [5] was Active.
With `Cc1cc(C)cc(OS(=O)(=O)c2ccc(N3CCNC3=O)cc2)c1`, the Activity in the assay on M21 [1] turned out to be 7%; in the assay with M21 [2], 67%; in the assay on M21 [3] it was 26%. For the same compound, the IC50 with MCF7 came to 47 nM; with HT-29, 32 nM; in the assay on M21 [4], 16 nM. Further, the inhibition entry in the assay on MDA-MB-231 was “Active”. Also, the result with M21 [5] was Active.
For the compound `O=C1NCCN1c1ccc(S(=O)(=O)Oc2ccc3[nH]ccc3c2)cc1`, the Activity in the assay with M21 [1] is recorded as 19%; in the assay on M21 [2], 64%; in the assay on M21 [3] it was 17%. The IC50 in the assay on MCF7 was found to be 100 nM; in the assay with HT-29, 70 nM; in the assay on M21 [4], 65 nM. Further, the inhibition result with MDA-MB-231 was “Active”. The result with M21 [5] was Active.
Regarding `CCCc1cccc(OS(=O)(=O)c2ccc(N3CCNC3=O)cc2)c1`, the Activity in the assay with M21 [1] turned out to be 2%; in the assay with M21 [2], 73%; in the assay with M21 [3], 25%. Moreover, the IC50 was 51 nM with MCF7, 34 nM in the assay on HT-29 and 27 nM in the assay with M21 [4]. For the same compound, in the assay with MDA-MB-231, the inhibition entry was “Active”. Also, the result with M21 [5] was Active.
In the case of `CCCc1ccccc1OS(=O)(=O)c1ccc(N2CCNC2=O)cc1`, the values for the Activity in the assay with M21 [1], with M21 [2] and with M21 [3] were 0%, 100% and 0%, respectively. Besides, the IC50 in the assay with MCF7 was found to be 69 nM; in the assay on HT-29, 76 nM; with M21 [4], 61 nM. Further, the inhibition entry in the assay on MDA-MB-231 was “Active”. Further, the outcome in the assay on M21 [5] was Active.
As to `O=C1NCCN1c1ccc(S(=O)(=O)Oc2cccc(F)c2)cc1`, the Activity with M21 [1] is 7%; with M21 [2], 84%; in the assay with M21 [3], 9%. Moreover, the IC50 in the assay on MCF7 turned out to be 54 nM; with HT-29, 42 nM; with M21 [4], 31 nM. Moreover, the inhibition entry in the assay with MDA-MB-231 was “Active”. Further, in the assay with M21 [5], the outcome was Active.
Take `O=C1NCCN1c1ccc(S(=O)(=O)Oc2ccc(F)cc2F)cc1`: the Activity in the assay on M21 [1] is on record as 2%; in the assay with M21 [2], 72%; in the assay on M21 [3], 26%. Besides, the IC50 with MCF7 was found to be 55 nM; with HT-29 it was 41 nM; in the assay on M21 [4], 35 nM. Moreover, the inhibition entry in the assay on MDA-MB-231 is “Active”. The result in the assay with M21 [5] was Active.
For the compound `CCCOc1ccc(OS(=O)(=O)c2ccc(N3CCNC3=O)cc2)cc1`, the Activity is recorded as 0% in the assay with M21 [1], 94% in the assay on M21 [2] and 6% with M21 [3]. Further, the IC50 in the assay with MCF7 stood at 140 nM; in the assay on HT-29, 110 nM; in the assay with M21 [4], 96 nM. Also, the inhibition result in the assay with MDA-MB-231 is “Active”. The outcome with M21 [5] was Active.
`CCOc1ccccc1OS(=O)(=O)c1ccc(N2CCNC2=O)cc1`: the Activity is recorded as 1% in the assay on M21 [1], 80% in the assay on M21 [2] and 19% in the assay with M21 [3]. Also, the figures for the IC50 in the assay on MCF7, in the assay on HT-29 and in the assay on M21 [4] were 83 nM, 40 nM and 24 nM, respectively. Further, the inhibition entry in the assay on MDA-MB-231 was “Active”. The outcome in the assay with M21 [5] was Active.
